Laboratory results from ChEMBL document CHEMBL1139616, “Nitrone derivatives of trolox as neuroprotective agents” (Bioorg Med Chem Lett, 2005).

Columns and labels:
Type in all cases: functional
Rattus norvegicus [1] = organism: Rattus norvegicus; experiment: In vitro inhibitory concentration against Total peroxyl radical-trapping antioxidant parameter(TRAP)
In short: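 Total peroxyl radical-trapping antioxidant parameter taken from spectrophotometric reading at 417 nm of the ABTS cation radical, which forms by one-electron oxidation.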

Rattus norvegicus [2] = organism: Rattus norvegicus; experiment: In vitro inhibitory concentration against hydroxyl radical (-OH)
Rattus norvegicus [3] = organism: Rattus norvegicus; experiment: In vitro inhibitory concentration against lipid peroxidation (LPO)
In short: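 Brain mitochondria from male LATI Wistar rats (0.3 mg protein) in 25 mM Tris–HCl pH 7.4 with 0.2 mM ascorbic acid, with or without compound. Peroxidation started with 0.2 mM FeSO4, 60 min at 37 °C. Stopped with 20% TCA, centrifuged, supernatant boiled 20 min with 0.5% thiobarbituric acid. TBA-reactive products read at 535 nm.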

Rattus norvegicus [4] = organism: Rattus norvegicus; experiment: In vitro inhibitory concentration against peroxynitrite (ONOO-): using pyrogallol red bleaching assay; (na: not active)
In short: (§1)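 Peroxynitrite scavenging measured as pyrogallol red bleaching at 542 nm. ONOO- prepared essentially by the Hughes and Nicklin method.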

Rattus norvegicus [5] = organism: Rattus norvegicus; experiment: In vitro inhibitory concentration against NO ([…]); (na: not active)
In short: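 NO generated by thermal breakdown of cupferron (0.2% in ethanol) at 40 °C. Samples at 0.3–100 mM in ethanol mixed with Griess–Ilosvay reagent (0.2% N-(1-naphthyl)ethylenediamine in 0.4 M HCl plus 2% sulfanilamide in 4 M HCl). Free NO estimated indirectly from its nitrite/nitrate products, absorbance read at 540 nm.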

Rattus norvegicus [6] = organism: Rattus norvegicus; experiment: In vitro inhibitory concentration against hydroxyl radical (-OH); (na: not active)
Rattus norvegicus [7] = organism: Rattus norvegicus; experiment: In vitro inhibitory concentration against peroxynitrite (ONOO-): using pyrogallol red bleaching assay; in short: as §1

IC50 (Rattus norvegicus [1]) | IC50 (Rattus norvegicus [2]) | IC50 (Rattus norvegicus [3]) | IC50 (Rattus norvegicus [4]) | IC50 (Rattus norvegicus [5]) | IC50 (Rattus norvegicus [6]) | IC50 (Rattus norvegicus [7]) | SMILES
3060 µM | 43000 µM | 16 µM | Not Active | – | – | – | CC(C)(C)/[N+]([O-])=C/c1ccccc1
437 µM | 1500 µM | 5490 µM | Not Active | Not Active | – | – | CC(C)(C)/[N+]([O-])=C/c1ccc(S(=O)(=O)[O-])cc1S(=O)(=O)[O-].[Na+].[Na+]
2940 µM | – | 23 µM | – | – | Not Active | 3700 µM | COc1c(C)c(C)c2c(c1C)CCC(C)(/C=[N+](\[O-])C(C)(C)C)O2 (configuration not stated)
6 µM | 150 µM | 0.68 µM | – | – | – | 1100 µM | Cc1c(C)c2c(c(C)c1O)CCC(C)(/C=[N+](\[O-])C1CC1)O2 (configuration not stated)
895 µM | – | 10 µM | Not Active | – | Not Active | – | CC(=O)Oc1c(C)c(C)c2c(c1C)CCC(C)(/C=[N+](\[O-])C(C)(C)C)O2 (configuration not stated)
5.5 µM | 170 µM | 2 µM | – | – | – | 3200 µM | Cc1c(C)c2c(c(C)c1O)CCC(C)(/C=[N+](\[O-])C(C)(C)C)O2 (configuration not stated)
296 µM | – | 20 µM | – | – | Not Active | 1200 µM | COc1c(C)c(C)c2c(c1C)CCC(C)(/C=[N+](\[O-])C1CC1)O2 (configuration not stated)
117 µM | – | 3.7 µM | – | – | Not Active | 590 µM | CC(=O)Oc1c(C)c(C)c2c(c1C)CCC(C)(/C=[N+](\[O-])C1CC1)O2 (configuration not stated)
10 µM | 60 µM | 25 µM | – | – | – | 550 µM | Cc1c(C)c2c(c(C)c1O)CCC(C)(C(=O)O)O2 (configuration not stated) [TROLOX]
